The list is not random: actives were taken first. Their share in the collection is about 2.9%.
NS3 helicase inh: blocks Hepatitis C virus NS3 helicase unwinding; inhibition, % at 10.9 µM; 0.56% of 290,000 active; NS3 helicase DNA unwinding, Cy5 molecular beacon fluorescence;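 active = inhibition above the mean of all tested compounds plus 3 SD, set per campaign, cut at about 35% in these data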;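 note: 0% = DMSO wells and 100% = thioflavine S control wells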
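Assay system: hepatitis C virus NS3 helicase domain fragment enzyme. Also added: annealed dual-labelled DNA beacon duplex, ATP-started. Timing: 1 h reaction at 25 °C, ATP-initiated. Technique: Cy5 fluorescence at 0 and 60 min, beacon hairpin quenching. Evaluation: % inhibition of unwinding. Replication: one well per compound.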
HCV core dimer: HCV core protein dimerization inhibition; TR-FRET GST/Flag-core106 dimerization, 1536-well; inhibition, % at 5 µM; 0.33% of 300,000 active;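 active = inhibition above the mean of all tested compounds plus 3 SD, set per screening campaign, cut at about 45% in these data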
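System – GST-tagged and Flag-tagged HCV core protein residues 1-106 · Repeats – one well for each compound · Technique – TR-FRET 671 and 617 nm emission · Doses – one concentration, 5 µM, in 0.5% DMSO · Times – 4 h, 22.5 °C incubation · Also added – Eu donor and XL665 acceptor anti-tag antibodies · Measure – percent inhibition of core106 dimerization signal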
APOBEC3A inh: human APOBEC3A DNA deaminase inhibition; P31941; recombinant A3A, FAM/TAMRA ssDNA deamination fluorescence; 0.41% of 330,000 active; inhibition, % at 20 µM;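 active = at least 40% inhibition at 20 µM here, with at most 30% in a related deaminase screen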;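 note: plate controls were A3A with DMSO for no effect and wells lacking A3A enzyme for full effect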
Target sequence (P31941 whole entry, looked up): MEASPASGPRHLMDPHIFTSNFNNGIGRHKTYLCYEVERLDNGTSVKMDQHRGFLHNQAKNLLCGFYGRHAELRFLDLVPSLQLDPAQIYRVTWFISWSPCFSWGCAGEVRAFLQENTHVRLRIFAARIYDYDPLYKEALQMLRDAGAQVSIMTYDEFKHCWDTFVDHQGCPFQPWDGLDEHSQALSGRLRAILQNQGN
ABHD5 PLIN5 PPI: ABHD5-PLIN5 protein interaction inhibition; inhibition, % at 4 µM; AID 602281; Split G. princeps luciferase complementation, luminescence, 4 h; 0.78% of 360,000 active; Q00G26+Q8WTS1;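 active = inhibition above the mean inhibition across every tested compound plus 3 SD, cut at about 22% in these data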;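 note: 0% = DMSO only wells and the 100% control is not disclosed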
A3G deaminase: blocks human APOBEC3G single-stranded DNA deamination; Q9HC16; inhibition, % at 20 µM; AID 493012; recombinant A3G, ssDNA deamination FAM/TAMRA fluorescence; 0.28% of 330,000 active;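 active = inhibition of at least 40% at 20 µM, with no more than 30% in the related APOBEC3A deaminase screen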;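 note: plate controls were DMSO wells with A3G for no effect and wells lacking A3G enzyme for full effect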
Target sequence (Q9HC16 whole entry, looked up): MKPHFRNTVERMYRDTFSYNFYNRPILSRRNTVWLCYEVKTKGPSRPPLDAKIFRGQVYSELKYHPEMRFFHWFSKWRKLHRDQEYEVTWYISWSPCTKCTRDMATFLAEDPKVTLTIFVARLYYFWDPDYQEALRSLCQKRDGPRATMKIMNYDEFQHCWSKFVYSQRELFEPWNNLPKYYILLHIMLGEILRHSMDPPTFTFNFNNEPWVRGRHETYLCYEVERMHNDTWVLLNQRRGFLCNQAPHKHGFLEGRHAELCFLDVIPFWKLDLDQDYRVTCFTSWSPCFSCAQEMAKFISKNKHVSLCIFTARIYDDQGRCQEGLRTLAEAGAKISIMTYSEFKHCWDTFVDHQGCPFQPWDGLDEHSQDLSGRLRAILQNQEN
PRMT1 FP inh: blocks human protein arginine methyltransferase 1; Q99873; inhibition, % at 2.79 µM; recombinant PRMT1, activity-based probe fluorescence polarization; AID 652257; 1.3% of 370,000 active;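 active = inhibition above about 21% made by adding two undisclosed values, limit read from the data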
PRMT1 inh conf: confirmation of human PRMT1 inhibitors | recombinant His-PRMT1, activity-based probe fluorescence polarization | 42% of 3,300 active | shares compounds with PRMT1 FP inh | inhibition, % at 2.79 µM | AID 687036;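 active = mean inhibition across replicates above the hit cutoff derived for the earlier primary screen, cut at about 22% in these data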
Active calls of the source: *.

Screening O=C(CCNC(=O)c1ccco1)NCCc1ccc(Cl)cc1 returned NS3 helicase inh 8.8, APOBEC3A inh 27.2, ABHD5 PLIN5 PPI 12.3, A3G deaminase -1.8, PRMT1 FP inh 47.4* and PRMT1 inh conf 1.1.
For CC(=O)Nc1ccc(SC[C@H](Cc2ccccc2)N2CCN(CCc3ccccc3)CCC2=O)cc1 the results were HCV core dimer 3.7, APOBEC3A inh -0.7, ABHD5 PLIN5 PPI -2.8, A3G deaminase -8.8, PRMT1 FP inh 29.2* and PRMT1 inh conf 41.9*.
`C/C=C/COC(=O)c1[nH]c2c(c1C)C(=O)CC(c1ccco1)C2` (centres undefined) gave NS3 helicase inh 30.4, HCV core dimer 53.2*, APOBEC3A inh 26.4, ABHD5 PLIN5 PPI 18.6, A3G deaminase 14.1, PRMT1 FP inh 42.7* and PRMT1 inh conf 7.6.
For COc1ccc(N2C(=O)CC(N3CCC(O)(c4cccc(C(F)(F)F)c4)CC3)C2=O)cc1 (centres undefined) the results were NS3 helicase inh -5.8, HCV core dimer 3.2, APOBEC3A inh 0.9, ABHD5 PLIN5 PPI 2.8, A3G deaminase -3.4, PRMT1 FP inh 61.0* and PRMT1 inh conf -3.1.
For O=C1CC(Sc2ncccn2)C(=O)N1c1ccccc1C(F)(F)F (centres undefined) the results were NS3 helicase inh 0.4, HCV core dimer -1.4, APOBEC3A inh 1.8, ABHD5 PLIN5 PPI -0.4, A3G deaminase -1.7, PRMT1 FP inh 51.1* and PRMT1 inh conf 5.5.
Screening CN(CC(=O)N1CCOCC1)C(=O)CSc1nc2ccccc2s1 returned NS3 helicase inh -5.2, HCV core dimer -1.9, APOBEC3A inh -5.2, ABHD5 PLIN5 PPI -0.1, A3G deaminase -7.9, PRMT1 FP inh 26.5* and PRMT1 inh conf 33.6*.
Screening COc1cccc(C(=O)N[C@H](C(=O)N2CCC[C@H]2C(=O)NCc2ccccc2)C2CCCCC2)c1 returned PRMT1 FP inh 3.0.
`COCCN1Cc2cc(C(=O)OC)c3c(c2C1=O)c1cc(F)ccc1n3C(=O)c1ccccc1` gave PRMT1 FP inh 0.0.
Cc1ccc(S(=O)(=O)N2CCN(c3ccccc3)CC2)cc1C(=O)NC1CCCCC1 was read as NS3 helicase inh 0.9, HCV core dimer 10.1, APOBEC3A inh -4.9, ABHD5 PLIN5 PPI -7.9, A3G deaminase -5.9 and PRMT1 FP inh 4.7.
Nc1ccc(N2CCCC2)c(S(=O)(=O)Nc2cccc(C(F)(F)F)c2)c1 was read as APOBEC3A inh -3.8, ABHD5 PLIN5 PPI -18.1, A3G deaminase 4.5, PRMT1 FP inh 47.0* and PRMT1 inh conf 6.8.
Screening Oc1ccc(Cl)cc1-c1cc(-c2ccco2)[nH]n1 returned NS3 helicase inh 33.9, HCV core dimer -1.0, APOBEC3A inh -2.9, ABHD5 PLIN5 PPI 13.6, A3G deaminase -2.9 and PRMT1 FP inh 3.7.
`C=CCSC1=C(C#N)C(c2ccccc2Cl)CC(=O)N1` (centres undefined) gave NS3 helicase inh 6.3, HCV core dimer -3.3, APOBEC3A inh -2.4, ABHD5 PLIN5 PPI -13.4, A3G deaminase -3.2, PRMT1 FP inh 45.5* and PRMT1 inh conf 13.3.
For COc1ccc(-n2ccnc(SCC(=O)NCc3ccc(C)cc3)c2=O)cc1Cl the results were HCV core dimer 3.0, APOBEC3A inh -1.6, ABHD5 PLIN5 PPI -10.8, A3G deaminase -5.1, PRMT1 FP inh 35.5* and PRMT1 inh conf 20.9.
For COCC(=O)N(c1ccc(C(C)(C)C)cc1)C(C(=O)NC(C)(C)C)c1cccnc1 (centres undefined) the results were PRMT1 FP inh 2.3.
For COc1cccc(-c2csc(NNC(=O)c3cccs3)n2)c1 the results were NS3 helicase inh 13.6, HCV core dimer -0.5, APOBEC3A inh 0.7, ABHD5 PLIN5 PPI -2.0, A3G deaminase 4.4, PRMT1 FP inh 29.4* and PRMT1 inh conf 4.8.
`COc1ccc(S[C@]2(C(=O)N(C)C)CC(=O)N(C(=O)c3ccccc3)[C@@H]2c2ccc(OC)cc2)cc1` gave PRMT1 FP inh 84.2* and PRMT1 inh conf 72.1*.
Screening Cc1cc(O)c(N=Cc2cc3c(cc2[N+](=O)[O-])OCO3)cc1C returned HCV core dimer -1.7, APOBEC3A inh 4.3, ABHD5 PLIN5 PPI 10.5, A3G deaminase 5.7, PRMT1 FP inh 25.3* and PRMT1 inh conf 22.4*.
Screening O=C(Nc1nc2ccccc2n1Cc1ccc(Cl)cc1)c1ccco1 returned NS3 helicase inh 4.6, HCV core dimer 12.9, APOBEC3A inh 0.7, ABHD5 PLIN5 PPI 4.8, A3G deaminase 31.1 and PRMT1 FP inh 4.9.
For O=C(Nc1cccc(C(=O)O)c1)/C(=C\c1ccco1)NC(=O)c1ccccc1Cl the results were NS3 helicase inh 5.2, HCV core dimer 5.0, APOBEC3A inh 0.6, ABHD5 PLIN5 PPI 6.4, A3G deaminase 7.2, PRMT1 FP inh 29.8* and PRMT1 inh conf 4.6.
Screening CC1(C)CC(=O)C2=C(C1)OC(N)=C(C#N)C2c1cc2c(cc1[N+](=O)[O-])OCO2 (centres undefined) returned NS3 helicase inh -1.5, HCV core dimer -4.5, ABHD5 PLIN5 PPI -15.6, PRMT1 FP inh 58.4* and PRMT1 inh conf 30.7*.
COc1ccc(CCNC(=O)Cn2nnc(C(=O)Nc3cccc(C)c3C)c2N)cc1OC was read as NS3 helicase inh -1.2, HCV core dimer -11.3, APOBEC3A inh 0.8, ABHD5 PLIN5 PPI 0.5, A3G deaminase -2.4 and PRMT1 FP inh -0.3.
O=C1c2ccccc2C(c2nnnn2Cc2ccccc2)N1Cc1ccco1 (centres undefined) was read as ABHD5 PLIN5 PPI -0.2 and PRMT1 FP inh 5.5.
Screening Nc1[nH]c(C(=O)c2ccc(Cl)cc2)c(-c2ccc(Br)cc2)c1C(=O)c1c[nH]c2ccc(F)cc12 returned PRMT1 FP inh 2.7.
NC(=O)c1ccc(NC(=O)COC(=O)/C=C/c2ccc(Br)o2)cc1 was read as APOBEC3A inh 61.7, ABHD5 PLIN5 PPI -2.0, A3G deaminase 45.2, PRMT1 FP inh 36.0* and PRMT1 inh conf 5.3.
Screening CCn1c2ccccc2c2n[nH]c(=S)nc21 returned NS3 helicase inh 17.5, HCV core dimer -11.8, APOBEC3A inh -0.5, ABHD5 PLIN5 PPI -9.8, A3G deaminase 4.1 and PRMT1 FP inh 0.7.
C=CCn1c2ccccc2c2n[nH]c(=S)nc21 was read as NS3 helicase inh 4.5, APOBEC3A inh -8.3, ABHD5 PLIN5 PPI -7.5, A3G deaminase 3.1, PRMT1 FP inh 29.5* and PRMT1 inh conf 4.9.
For NC(=O)CN1C(=O)NC2(CCCc3ccccc32)C1=O (centres undefined) the results were NS3 helicase inh 6.0, HCV core dimer -0.1, APOBEC3A inh -5.3, ABHD5 PLIN5 PPI -2.3, A3G deaminase -6.0 and PRMT1 FP inh -4.9.
